Assay outcomes: PubChem BioAssay, Broad Institute
A selection: hits, their analogues and other compounds. The true share with any hit is near 2.9%.
rRNA inh HTS: inhibits bacterial ribosomal RNA function over humanized ribosomes | hit rate 1.6% among 350,000 | E. coli WT GFP vs humanized-ribosome RFP mutants, fluorescence, 24 h; stronger effect = lower value; DMSO median 0, no signal -100 | GFP signal change (wild-type ribosome), % (no concentration beside the values);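 active = significant combined selectivity score with lowered wild-type GFP, culture density cut under 30%, mutant RFP and density less affected; inactive = any of these conditions unmet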
FGF22 binding: shifts melting point of recombinant human FGF22 | recombinant FGF22 thermal shift, SYPRO orange fluorescence; percent of sucrose octasulfate shift, DMSO zero | activity (Tm shift, normalised), % at 9.99 µM | hit rate 1.5% among 340,000;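 active = mean Tm shift, scaled 0 neutral to 100 positive control, at about 1.3% or above, every replicate too, limit read from the data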
Target sequence (Q9HCT0 whole entry, looked up): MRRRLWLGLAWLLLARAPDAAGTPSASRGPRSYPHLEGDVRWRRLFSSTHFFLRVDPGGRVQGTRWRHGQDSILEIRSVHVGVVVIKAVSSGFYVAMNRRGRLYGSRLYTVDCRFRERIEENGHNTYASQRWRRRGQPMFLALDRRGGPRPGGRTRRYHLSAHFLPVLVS
Cneo AK release: causes C. neoformans cell lysis. adenylate kinase release luminescence, 4 h; normalised: neutral wells 0, clomiphene wells 100. lysis activity, % at 15 µM. hit rate 0.2% among 360,000;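 active = mean lysis activity across replicates of at least 80%, whatever share of replicates individually reach that level; inactive = mean lysis activity below 80%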
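Schedule: static 4 h at 37 °C with compound, 1 h detection; system: C. neoformans cells; benchmarks: Clomiphene as positive control; buffer or medium: fresh YPD medium; measure: luminescence rise reflecting yeast cell lysis; measured by: luminescent adenylate kinase detection reagent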
PGC1a acetyl inh: PGC1a acetylation modulation, inhibitor mode; U2OS PGC1a acetylation, AlphaScreen anti-acetyl-lysine; with virally co-expressed GCN5 acetyltransferase; inhibition, % at 15.6 µM; hit rate 0.17% among 350,000;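 active = every replicate shows inhibition of at least 40%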;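 note: 0% = neutral control wells and 100% = positive control wells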
Vif inh: HIV Vif inhibition. HEK293T cells, Vif self-association by quenched fluorescence, imaging, 24 h. inhibition, % at 7.49 µM. hit rate 0.35% among 340,000; in the data active = inhibition above about 50%, passing the limit was not always enough
PglD inh: blocks C. jejuni PglD acetyltransferase activity; inhibition, % at 12.5 µM; purified PglD enzyme, DTNB colorimetric CoA detection; hit rate 0.098% among 360,000; AID 602405; in the data active = inhibition above about 16%, passing the limit was not always enough
An asterisk follows results filed as active; . = no result shown.

SMILES | rRNA inh HTS | FGF22 binding | Cneo AK release | PGC1a acetyl inh | Vif inh | PglD inh
COc1ccc(NC(=O)c2ccccn2)cc1S(=O)(=O)N1CCOCC1 | 5 | 0 | . | 2 | 0 | .
O=C(OCc1nnc(-c2ccccc2)o1)c1ccccc1 | . | 43* | -2 | -15 | -9 | -6
Cc1ccc2[nH]cc(C(=O)NCc3cccs3)c(=O)c2c1 | -24* | 0 | 0 | 2 | . | -1
CCCNC(=O)N1C[C@@H](O)COC[C@H]2O[C@H](CC(=O)N[C@H]3CCN(Cc4ccccc4)C3)CC[C@@H]21 | -1 | 0 | 64 | -5 | . | 4
O=C(CN1CCOCC1)N[C@H]1CC[C@@H](CCn2cc(C3CCCC3)nn2)O[C@H]1CO | 3 | . | . | 4 | . | .
O=C(O)C[C@H]1CC[C@@H](NC(=O)c2ccccc2F)[C@H](CO)O1 | 3 | 0 | 1 | -1 | . | 3
CC(C)OCCCNC(=O)Cc1ccc(F)cc1 | 15 | 43* | 3 | . | -6 | 0
CCOc1ccccc1OCCCC(=O)N1CCN(S(=O)(=O)c2ccc(Cl)cc2)CC1 | -11 | 0 | 1 | 4 | 19 | -8
CN(c1ccccc1)S(=O)(=O)c1ccc(Cl)c(C(=O)NC2=NCCS2)c1 | -18 | 1 | . | . | 17 | .
C[C@@H]1CCc2cnnn2COC[C@H](Cc2ccccc2)NC1=O | 2 | . | . | . | . | .
O=C(COc1ccc(Cl)cc1)Nc1ccc(C(=O)NCc2cccnc2)cc1 | . | . | 0 | . | 14 | 1
COc1ccc(-c2c[n+]3c(n2-c2c(C)n(C)n(-c4ccccc4)c2=O)CCCCC3)cc1 | 11 | 43* | . | 19 | -25 | .
S=C(Nc1ccc(Cl)c(Cl)c1)NC1CCCCC1 | -58 | 0 | . | 20 | -21 | .
COc1ccc(C2CC2/C(C)=N/OC(=O)C2CC2)cc1 (stereo not drawn) | -4 | 0 | 1 | -2 | -1 | 3
O=C(C[C@@H]1CC[C@@H]2[C@H](COC[C@@H](O)CN2Cc2cccc(Cl)c2)O1)N1CCOCC1 | 6 | 0 | -4 | -2 | . | -2
C=CCNC(=S)Nc1sc2c(c1C(N)=O)CCCC2 | -31* | 0 | -1 | 16 | 1 | -9
COc1ccc(/C=C/c2c([N+](=O)[O-])c(=O)n(C)c(=O)n2C)cc1 | 3 | 43* | . | . | -6 | .
C[C@@H]1CN([C@H](C)CO)C(=O)c2cc(C#Cc3cccnc3)cnc2O[C@H]1CN(C)C(=O)CC1CC1 | 0 | 0 | -1 | 1 | . | 6
Cc1ccc(S(=O)(=O)N2CCCCC2)cc1NC(=O)CSc1ncccn1 | 6 | 0 | -2 | . | 54* | -2
S=C(Nc1ccccc1)Nc1ccccn1 | 1 | 0 | 57 | -42 | 5 | 1
CCCNC(=O)c1cc(C2CCCCN2C(=O)c2ccc3c(c2)CCO3)on1 (stereo not drawn) | -3 | 43* | -5 | 5 | 8 | 4
COc1ccc(/C=N/Nc2ccc([N+](=O)[O-])cc2)cc1Cn1cc([N+](=O)[O-])cn1 | . | . | 0 | -28 | 98* | 10
COc1ccccc1CNC(=O)c1ccc(S(=O)(=O)N(C)C)cc1 | . | . | 6 | 9 | -1 | -5
CCCn1c(N)c(C(=O)CSc2nnc(C3CC3)n2C2CC2)c(=O)[nH]c1=O | 9 | 43* | . | . | -2 | .
C[C@@H]1CN([C@H](C)CO)S(=O)(=O)c2ccc(C#Cc3ccncc3)cc2O[C@H]1CN(C)C(=O)C1CCCCC1 | -22 | -1 | 1 | -21 | . | -3
SMILES | rRNA inh HTS | FGF22 binding | Cneo AK release | PGC1a acetyl inh | Vif inh | PglD inh
CCOC(=O)CNC(=S)N(Cc1ccccc1)Cc1cccs1 | -26* | 0 | 3 | -4 | 2 | 2
CCC(=O)N1C[C@H](C)[C@H](OC)CN(C)C(=O)c2cc(NC(=O)C3CCCCC3)ccc2OC[C@H]1C | 0 | 0 | -9 | 5 | . | -1
O=C(OCc1cn([C@H]2C[C@H](c3ccc(Cl)cc3)N(Cc3cccs3)C[C@@H]2O)nn1)c1ccccc1 | -5.0* | . | -1 | -3 | -3 | -1
Oc1ccc(C(=S)N2CCCC2)cc1 | 14 | 0 | -1 | 24 | 1 | 9
Cc1cc(C)c(NC(=O)c2ccccc2C(=O)c2ccccc2)c(C)c1 | -36 | 43* | . | . | 8 | .
COc1ccc(/C=N/NC(=O)c2ccccc2O)cc1Cn1nnc2ccccc21 | -23* | 0 | 4 | -16 | 0 | -5
[O-]/C(=C(\C(=S)Nc1ccc(SC(F)F)cc1)[n+]1cccc(CO)c1)c1ccc(Cl)s1 | -31* | 0 | . | 5 | 8 | .
C[C@H]1CN([C@@H](C)CO)C(=O)c2ccccc2-c2ccccc2CO[C@H]1CN(C)S(=O)(=O)c1ccccc1F | -3 | 0 | -1 | -24 | . | -3
O=C(NCCCN1CCCC1=O)c1ccccc1OCc1ccc(Cl)cc1Cl | -31* | 0 | 1 | 1 | 17 | 0
CC(C)CC#Cc1ccc2c(c1)O[C@@H](CN(C)S(=O)(=O)c1cccc(F)c1)[C@H](C)CN([C@H](C)CO)S2(=O)=O | -2 | 0 | 0 | 4 | . | 0
COC(=O)[C@]1(C)N[C@H](CN(C)C(C)=O)[C@@H]2C(=O)N(Cc3ccccc3)C(=O)[C@@H]21 | 4 | 44* | 1 | . | 11 | 0
C[C@H](CO)N1C[C@H](C)[C@H](CN(C)Cc2ccc3c(c2)OCO3)Oc2ccc(NS(=O)(=O)c3cn(C)cn3)cc2CC1=O | 2 | 0 | -2 | 3 | . | -2
C[C@@H]1CN([C@H](C)CO)C(=O)c2cc(C#Cc3ccccn3)cnc2O[C@H]1CN(C)Cc1ccncc1 | -3 | 0 | 0 | 0 | . | -2
COc1ccc(-c2nn(CCC(=O)O)cc2CCC(=O)O)cc1 | . | . | -3 | -1 | -10 | -4
COc1ccccc1N1CCN(C(=O)c2ccc3noc(-c4ccccc4)c3c2)CC1 | -13* | 0 | 3 | 1 | -5 | -4
COc1cccc(OCCNS(=O)(=O)c2ccccc2[N+](=O)[O-])c1 | -22* | 0 | -1 | -2 | -3 | 5
CCCCN(CC)CCCNC(=O)c1cn(CC)c2ccc(S(=O)(=O)N3CCc4ccccc4C3)cc2c1=O | -28 | 43* | . | . | -1 | .
O=[N+]([O-])c1ccc(-c2ccn[nH]2)o1 | -57 | 0 | . | -3 | -28 | .
CO[C@H]1CN(C)C(=O)c2cc(NC(C)=O)ccc2OC[C@@H](C)N(C(=O)C2CC2)C[C@H]1C | -3 | 0 | -2 | -6 | . | 1
C[C@H](CO)N1C[C@H](C)[C@H](CN(C)S(=O)(=O)c2cn(C)cn2)OCCCC[C@H](C)Oc2ccc(NC(=O)CCC(F)(F)F)cc2C1=O | 1 | 0 | 0 | . | . | 0
